Reference: ChEMBL document CHEMBL4190346, “Structure-based design, synthesis, and biological evaluation of withaferin A-analogues as potent apoptotic inducers” (Eur J Med Chem, 2017)
Calls of active or inactive are those of the source. No cut-off for these calls is given here.

Key:
Vero [1] = test: Cytotoxicity against African green monkey Vero cells assessed as reduction in cell viability using compound addition to cell culture cells in log phase of growth and incubated for 48 hrs by MTT assay; type: cell-based, Chlorocebus sabaeus; conditions: Chlorocebus sabaeus, Vero, 48 h; read-out: IC50
HeLa [2] = test: Induction of early apoptosis in human HeLa cells at 4 uM incubated for 1 hr by annexin V and propidium iodide staining based flow cytometry; type: functional, cell-based
A549 [3] = test: Cytotoxicity against human A549 cells assessed as reduction in cell viability using compound addition to cell culture cells in log phase of growth and incubated for 48 hrs by MTT assay; type: functional, cell-based; conditions: Homo sapiens, A549, 48 h; read-out: IC50
HeLa [4] = test: Induction of apoptosis in human HeLa cells assessed as increase in caspase-3 activity by measuring pNA release level at 32 uM incubated for 4 hrs using c-DEVD-pNA substrate by colorimetric assay; type: functional
Outline: (§1)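 HeLa cells in DMEM with 10% FBS were exposed for 4 h (fixed 24 or 32 level for 8 h). Staurosporine for 4 h served as the positive control. Cells were lysed at 4 °C for 10 min and centrifuged, and supernatant protein was measured by Bradford. Caspase-3 activity was read colorimetrically as nmol pNA/min/mL, with treated/untreated OD ratios. Values are means ± SD of three independent experiments in triplicate.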

A549 [5] = test: Cytotoxicity against human A549 cells assessed as reduction in cell viability using compound addition to cell culture cells in lag phase of growth and incubated for 48 hrs by MTT assay; type: functional, cell-based; conditions: Homo sapiens, A549, 48 h; read-out: IC50
HeLa [6] = test: Induction of cell cycle arrest in human HeLa cells assessed reduction in G2/M phase accumulation at 16 uM by 33342 propidium iodide based flow cytometry relative to untreated control; type: functional; conditions: TDE = time-dependent effect
Outline: (§2)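 HeLa cells (1–2 × 10^6 per well) were exposed for 12 h at 24 µM, or at 16 µM over a time course. Adherent and floating cells were pooled, washed in ice-cold PBS, and fixed/permeabilized overnight in ice-cold 70% ethanol. DNA was stained with propidium iodide and G1, G2/M and sub-G1 (hypoploid) fractions were read by flow cytometry. Results are from ≥3 independent experiments in triplicate.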

HeLa [7] = test: Induction of cell cycle arrest in human HeLa cells assessed increase in hypoploid phase accumulation at 24 uM incubated for 12 hrs by […] propidium iodide based flow cytometry relative to untreated control; type: functional
HeLa [8] = test: Cytotoxicity against human HeLa cells assessed as reduction in cell viability using compound addition to cell culture cells in lag phase of growth and incubated for 48 hrs by MTT assay; type: functional, cell-based; conditions: Homo sapiens, HeLa, 48 h; read-out: IC50
HeLa [9] = test: Induction of apoptosis in human HeLa cells assessed as increase in caspase-3 activity by measuring pNA release level at 8 uM incubated for 4 hrs using c-DEVD-pNA substrate by colorimetric assay; type: functional; outline: as §1
HeLa [10] = test: Cytotoxicity against human HeLa cells assessed as reduction in cell viability using compound addition to cell culture cells in log phase of growth and incubated for 48 hrs by MTT assay; type: functional, cell-based; conditions: Homo sapiens, HeLa, 48 h; read-out: IC50
MCF7 [11] = test: Cytotoxicity against human MCF7 cells assessed as reduction in cell viability using compound addition to cell culture cells in lag phase of growth and incubated for 48 hrs by MTT assay; type: functional, cell-based; conditions: Homo sapiens, MCF7, 48 h; read-out: IC50
[12] = Selectivity index, ratio of IC50 for African green monkey Vero cells to IC50 for human HeLa cells; type: toxicity; conditions: Vero cells and HeLa cells, read-out: Ratio IC50
HeLa [13] = test: Induction of apoptosis in human HeLa cells assessed as increase in caspase-3 activity by measuring pNA release level at 24 uM incubated for 8 hrs using c-DEVD-pNA substrate by colorimetric assay; type: functional; outline: as §1
HeLa [14] = test: Induction of apoptosis in human HeLa cells assessed increase in apoptotic nuclei formation at 8 uM incubated for 12 hrs by Hoechst 33342 staining based fluorescence microscopy; type: functional
MCF7 [15] = test: Cytotoxicity against human MCF7 cells assessed as reduction in cell viability using compound addition to cell culture cells in log phase of growth and incubated for 48 hrs by MTT assay; type: functional, cell-based; conditions: Homo sapiens, MCF7, 48 h; read-out: IC50
HeLa [16] = test: Induction of apoptosis in human HeLa cells assessed increase in DNA fragmentation at 16 uM incubated for 12 hrs by ethidium bromide staining based agarose gel electrophoresis; type: functional, cell-based
Outline: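 HeLa cells were incubated with the compounds at varying concentrations for 12 or 24 h. Controls were DMSO (solvent) and staurosporine 2 µM (positive). Adherent and floating cells were pooled, centrifuged at 500 g and washed twice in cold PBS. Genomic DNA was extracted with a kit, run on 1.8% agarose, stained with ethidium bromide and viewed under UV.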

HeLa [17] = test: Induction of apoptosis in human HeLa cells assessed as increase in caspase-3 activity by measuring pNA release level at 12 uM incubated for 4 hrs using c-DEVD-pNA substrate by colorimetric assay; type: functional; outline: as §1
HeLa [18] = test: Induction of apoptosis in human HeLa cells assessed as increase in caspase-3 activity by measuring pNA release level at 16 uM incubated for 4 hrs using c-DEVD-pNA substrate by colorimetric assay; type: functional; outline: as §1
HeLa [19] = test: Induction of cell cycle arrest in human HeLa cells assessed accumulation at G2/M phase at 16 uM incubated for 24 hrs by 33342 propidium iodide based flow cytometry relative to untreated control; type: functional; conditions: in the assay text read “accumulation at sub-G1 phase” for “accumulation at G2/M phase”; outline: as §2
HeLa [20] = test: Induction of cell cycle arrest in human HeLa cells assessed increase in subG1 phase accumulation at 24 uM incubated for 12 hrs by 33342 propidium iodide based flow cytometry relative to Withaferin A; type: functional; outline: as §2
HeLa [21] = test: Induction of cell cycle arrest in human HeLa cells assessed increase in subG1 phase accumulation at 24 uM incubated for 12 hrs by 33342 propidium iodide based flow cytometry relative to untreated control; type: functional
HeLa [22] = test: Induction of cell cycle arrest in human HeLa cells assessed increase in subG1 phase accumulation at 16 uM by 33342 propidium iodide based flow cytometry relative to untreated control; type: functional; conditions: TDE = time-dependent effect; outline: as §2
Vero [23] = test: Cytotoxicity against African green monkey Vero cells assessed as reduction in cell viability using compound addition to cell culture cells in lag phase of growth and incubated for 48 hrs by MTT assay; type: cell-based, Chlorocebus sabaeus; conditions: Chlorocebus sabaeus, Vero, 48 h; read-out: IC50
HeLa [24] = test: Induction of late apoptosis in human HeLa cells at 8 uM incubated for 1 hr by annexin V and propidium iodide staining based flow cytometry; type: functional, cell-based
HeLa [25] = test: Induction of apoptosis in human HeLa cells assessed as increase in caspase-3 activity by measuring pNA release level at 24 uM incubated for 4 hrs using c-DEVD-pNA substrate by colorimetric assay; type: functional; outline: as §1

Q: With `CC1=C(COC(=O)c2ccccc2)C(=O)O[C@@H]([C@@H](C)[C@H]2CC[C@H]3[C@@H]4C[C@H]5O[C@]56[C@@H](O)C=CC(=O)[C@]6(C)[C@H]4CC[C@]23C)C1` as the molecule, how does the IC50 (Vero [1]) read?
A: 500 nM

Q: What about the Activity (HeLa [2]) of the same molecule?
A: Active

Q: What about the IC50 (A549 [3]) of the same molecule?
A: 1500 nM

Q: And the Activity (HeLa [4])?
A: 0.85 nmol/min/mL

Q: What about the IC50 (A549 [5]) of the same molecule?
A: 1000 nM

Q: And the Activity (HeLa [6])?
A: Tde

Q: And the Activity (HeLa [7])?
A: 22.1%

Q: What about the IC50 (HeLa [8]) of the same molecule?
A: 800 nM

Q: And the Activity (HeLa [9])?
A: 0.32 nmol/min/mL

Q: And the IC50 (HeLa [10])?
A: 1600 nM

Q: And the IC50 (MCF7 [11])?
A: 300 nM

Q: And the selectivity ratio [12]?
A: 2.5

Q: And the Activity (HeLa [13])?
A: 1.7 to 2 nmol/min/mL

Q: What about the Activity (HeLa [14]) of the same molecule?
A: 28%

Q: And the IC50 (MCF7 [15])?
A: 700 nM

Q: And the Activity (HeLa [16])?
A: Active

Q: And the Activity (HeLa [17])?
A: 0.52 nmol/min/mL

Q: And the Activity (HeLa [18])?
A: 0.67 nmol/min/mL

Q: What about the Activity (HeLa [19]) of the same molecule?
A: 37.8%

Q: What about the “fold change (FC)” value (HeLa [20]) of the same molecule?
A: 2

Q: And the “fold change (FC)” value (HeLa [21])?
A: 4 - 6

Q: What about the Activity (HeLa [22]) of the same molecule?
A: Tde

Q: What about the IC50 (Vero [23]) of the same molecule?
A: 200 nM

Q: And the Activity (HeLa [24])?
A: Active

Q: What about the Activity (HeLa [25]) of the same molecule?
A: 1.16 nmol/min/mL
